We go through 26 compounds from article PMC8693751 (RSC Advances, 2021).

As usually defined, the CC50 is the concentration giving 50% cytotoxicity.

For data set [1], the system named is T. cruzi amastigotes (Tulahuen strain). Nature of the data set: Amastigote assay. The format is cell-based. The note with it: Trypanosoma cruzi, L929, read-out: Amastigote, IC50. In a few lines: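 Tulahuen T. cruzi expressing E. coli beta-galactosidase, grown in L-929 fibroblasts in RPMI 1640 without phenol red with 10% FBS and glutamine. Fibroblasts were seeded at 4.0 × 10³/well overnight (37 °C, 5% CO2), then given trypomastigotes at 4.0 × 10⁴/well for 2 h before the free parasites were removed. At 48 h, test compound in DMSO was added (0.625–20 μg mL−1, six levels, quadruplicate). After 7 days, 100 μM chlorophenol red β-D-galactopyranoside and 0.1% Nonidet P-40 were added overnight at 37 °C and A570 read as % growth inhibition. Benznidazole was the positive control; two independent experiments.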

Data set [2] has as its system L. amazonensis promastigotes. Nature of the data set: Leishmanicidal activity against promastigote forms, L. amazonensis. It is filed as cell-based, Leishmania amazonensis. The method in brief: (§1)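 Promastigotes (L. amazonensis WHOM/00LTB0016; L. infantum MHOM/MA/67/ITMAP-263) at 1 × 10⁶ cells/mL in Schneider's medium with 10% FBS were exposed to eight test compound levels (1.5–200 μg mL−1) for 72 h at 26 °C. Untreated cells were the negative control and miltefosine the standard.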

Data set [3] concerns L. infantum promastigotes. Nature of the data set: Leishmanicidal activity against promastigote forms, L. infantum. It is filed as cell-based, Leishmania infantum. The method in brief:
as §1

The subject of data set [4] is L. amazonensis promastigotes. Conditions: cited from earlier work.
Data set [5] deals with L. infantum promastigotes. The note with it: cited from earlier work.
The test system of the next data set is T. cruzi trypomastigotes. Briefly: Cell death assessment through flow cytometry. It is filed as cell-based, Trypanosoma cruzi. The note with it: for double-positive (double-stained) cells (upper right quadrant): 24 hours. In a few lines: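 […] trypomastigotes taken from infected L929 supernatant were seeded at 4 × 10⁵/well in RPMI-1640 with test compound (in DMSO) at three levels, 37 °C for 24 h. Benznidazole was the positive control and medium the negative control. Cells were washed in PBS, placed in binding buffer, and labelled with propidium iodide (50 μg mL−1 solution) plus Annexin-FITC for 15 min at room temperature in the dark. 20000 events were acquired, in triplicate, and analysed by ANOVA with Dunnett's test (p < 0.05).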
A general note: A flow cytometer gives signals particle by particle.

In a further data set the test system is LLC-MK2 cells. Conditions: read-out: LLC-MK2, CC50, cited from earlier work.
The mark [6] stands for this setting: Leishmania amazonensis, 72 h, read-out: Promastigotes IC50L.Ama, 72 hours.
The mark [7] stands for this setting: Leishmania infantum, 72 h, read-out: Promastigotes IC50L.Inf, 72 hours.
Where [8] appears, read: read-out: IC50L.inf, earlier carboxylic acids.

Entries after “also recorded” stand apart in the source; their conditions may differ. Where two headings read alike, the source gives them in different places.

`CCOC(=O)c1csc(NN=Cc2cccc(Cl)c2)n1` [1a, Ethyl 2-(2-(3-chlorobenzylidene)hydrazinyl)thiazole-4-carboxylate]: the figures for the IC50 in data set [1], in data set [2] (setting [6]) and in data set [3] (setting [7]) were 16.9 µM, 189 µM and 164 µM, respectively.

For the compound `CCOC(=O)c1csc(NN=Cc2ccccc2Cl)n1` [1b, Ethyl 2-(2-(2-chlorobenzylidene)hydrazinyl)thiazole-4-carboxylate], the IC50 is 34.5 µM in data set [4] (read-out: IC50L.ama, earlier carboxylic acids); 27.9 µM in data set [2] (setting [6]); 59.5 µM in data set [5] (setting [8]); 14.4 µM in data set [3] (setting [7]).

As for `CCOC(=O)c1csc(NN=Cc2ccc(OC)cc2)n1` [1c, Ethyl 2-(2-(4-methoxybenzylidene)hydrazinyl)thiazole-4-carboxylate], the IC50 in data set [2] (setting [6]) is 392 µM; in data set [5] (setting [8]), 85.3 µM; in data set [3] (setting [7]) it was 332 µM.

Consider `CCOC(=O)c1csc(NN=Cc2cccc(OC)c2)n1` [1d, Ethyl 2-(2-(3-methoxybenzylidene)hydrazinyl)thiazole-4-carboxylate], for which the figures for the IC50 in data set [2] (setting [6]) and in data set [3] (setting [7]) were 159 µM and 104 µM, respectively.

As for `CCOC(=O)c1csc(NN=Cc2cccc(Br)c2)n1` [1e, Ethyl 2-(2-(3-bromobenzylidene)hydrazinyl)thiazole-4-carboxylate], the IC50 in data set [2] (setting [6]) came out at 246 µM; in data set [3] (setting [7]), 170 µM.

As to `CCOC(=O)c1csc(NN=Cc2ccccc2Br)n1` [1f, Ethyl 2-(2-(2-bromobenzylidene)hydrazinyl)thiazole-4-carboxylate], the IC50 was determined as 56.5 µM in data set [1]; 23.3 µM in data set [2] (setting [6]); 24.3 µM in data set [2] (read-out: Promastigotes IC50L.Ama, 72 hours); 23.5 µM in data set [3] (setting [7]). The “cell death mechanism of T. cruzi” value with T. cruzi trypomastigotes (PI / Annexin-V staining) is “necrosis and apoptosis; also recorded: consistent with necrosis”. The “double-positive (double-stained) cells (upper right quadrant)” value with T. cruzi trypomastigotes (at 4 × IC50 (1f 3.32 μM; BZD 141.6 μM)) was 17.58%.

For `CCOC(=O)c1csc(NN=C(C)c2ccccc2)n1` [1g, Ethyl 2-(2-(1-phenylethylidene)hydrazinyl)thiazole-4-carboxylate], the values for the IC50 in data set [1], in data set [2] (setting [6]) and in data set [3] (setting [7]) were 40.7 µM, 43 µM and 37.4 µM, respectively.

For the compound `CCOC(=O)c1csc(NN=Cc2ccco2)n1` [1h, Ethyl 2-(2-(furan-2-ylmethylene)hydrazinyl)thiazole-4-carboxylate], the IC50 is 75.4 µM in data set [1], 451 µM in data set [2] (setting [6]) and 374 µM in data set [3] (setting [7]).

As for `CCOC(=O)CC1SC(=NN=Cc2ccccc2)NC1=O` (centres unmarked) [2a, Ethyl 2-((2-benzylidene)hydrazono)-4-oxothiazolidine-5-acetate], the IC50 in data set [2] (setting [6]) stood at 367 µM; in data set [3] (setting [7]), 365 µM.

For the compound `COC(=O)CC1SC(=NN=Cc2ccc(Cl)cc2)NC1=O` (centres unmarked) [2b, Methyl 2-(2-(4-chlorobenzylidene)hydrazono)-4-oxothiazolidine-5-acetate], the IC50 in data set [2] (setting [6]) amounted to 91.4 µM; in data set [3] (setting [7]) it was 33.2 µM.

Regarding `CCOC(=O)CC1SC(=NN=Cc2ccccc2Cl)NC1=O` (centres unmarked) [2c, Ethyl 2-(2-(2-chlorobenzylidene)hydrazono)-4-oxothiazolidine-5-acetate], the figures for the IC50 in data set [2] (setting [6]) and in data set [3] (setting [7]) were 114 µM and 129 µM, respectively.

Regarding `CCOC(=O)CC1SC(=NN=Cc2ccc(Br)cc2)NC1=O` (centres unmarked) [2d, Ethyl 2-(2-(4-bromobenzylidene)hydrazono)-4-oxothiazolidine-5-acetate], the figures for the IC50 in data set [2] (setting [6]) and in data set [3] (setting [7]) were 14.6 µM and 14.5 µM, respectively.

In the case of `CCOC(=O)CC1SC(=NN=Cc2cccc(Br)c2)NC1=O` (centres unmarked) [2e, Ethyl 2-(2-(3-bromobenzylidene)hydrazono)-4-oxothiazolidine-5-acetate], the IC50 was found to be 120 µM in data set [2] (setting [6]) and 116 µM in data set [3] (setting [7]).

Turning to `CCOC(=O)CC1SC(=NN=Cc2ccc([N+](=O)[O-])cc2)NC1=O` (centres unmarked) [2f, Ethyl 2-(2-(4-nitrobenzylidene)hydrazono)-4-oxothiazolidine-5-acetate], the IC50 in data set [2] (setting [6]) was 57.5 µM; in data set [3] (setting [7]), 325 µM.

With `CCOC(=O)CC1SC(=NN=Cc2cccc([N+](=O)[O-])c2)NC1=O` (centres unmarked) [2g, Ethyl 2-(2-(3-nitrobenzylidene)hydrazono)-4-oxothiazolidine-5-acetate], the IC50 in data set [2] (setting [6]) amounted to 309 µM; in data set [3] (setting [7]) it was 329 µM.

Turning to `CCOC(=O)CC1SC(=NN=Cc2ccccc2[N+](=O)[O-])NC1=O` (centres unmarked) [2h, Ethyl 2-(2-(2-nitrobenzylidene)hydrazono)-4-oxothiazolidine-5-acetate], the figures for the IC50 in data set [2] (setting [6]) and in data set [3] (setting [7]) were 17 µM and 295 µM, respectively.

Turning to `CCOC(=O)CC1SC(=NN=Cc2ccc(OC)cc2)NC1=O` (centres unmarked) [2i, Ethyl 2-(2-(4-methoxybenzylidene)hydrazono)-4-oxothiazolidine-5-acetate], the values for the IC50 in data set [2] (setting [6]) and in data set [3] (setting [7]) were 169 µM and 147 µM, respectively.

For `CCOC(=O)CC1SC(=NN=Cc2ccccc2OC)NC1=O` (centres unmarked) [2j, Ethyl 2-(2-(2-methoxybenzylidene)hydrazono)-4-oxothiazolidine-5-acetate], the IC50 in data set [2] (setting [6]) stood at 186 µM; in data set [3] (setting [7]) it was 236 µM.

In the case of `CCOC(=O)CC1SC(=NN=Cc2cccc(O)c2)NC1=O` (centres unmarked) [2k, Ethyl 2-(2-(3-hydroxybenzylidene)hydrazono)-4-oxothiazolidine-5-acetate], the figures for the IC50 in data set [2] (setting [6]) and in data set [3] (setting [7]) were 364 µM and 370 µM, respectively.

Take `CCOC(=O)CC1SC(=NN=Cc2ccccc2O)NC1=O` (centres unmarked) [2l, Ethyl 2-(2-(2-hydroxybenzylidene)hydrazono)-4-oxothiazolidine-5-acetate]: the IC50 amounted to 84.3 µM in data set [2] (setting [6]) and 67.3 µM in data set [3] (setting [7]).

Consider `CCOC(=O)CC1SC(=NN=Cc2ccc(C)cc2)NC1=O` (centres unmarked) [2m, Ethyl 2-(2-(4-methylbenzylidene)hydrazono)-4-oxothiazolidine-5-acetate], for which the IC50 in data set [2] (setting [6]) is 13.3 µM; in data set [3] (setting [7]), 18.8 µM; in data set [3] (read-out: Promastigotes IC50L.Inf, 72 hours), 18.8 µM.

Take `CCOC(=O)CC1SC(=NN=Cc2ccccc2C)NC1=O` (centres unmarked) [2n, Ethyl 2-(2-(2-methylbenzylidene)hydrazono)-4-oxothiazolidine-5-acetate]: the IC50 is 268 µM in data set [2] (setting [6]) and 168 µM in data set [3] (setting [7]).

For the compound `CCOC(=O)CC1SC(=NN=C2CCCc3ccccc32)NC1=O` (centres unmarked) [2o, Ethyl 2-((2-(3,4-dihydronaphthalen-1(2H)-ylidene))hydrazono)-4-oxo-thiazolidin-5-acetate], the figures for the IC50 in data set [2] (setting [6]) and in data set [3] (setting [7]) were 180 µM and 176 µM, respectively.

As to `CCOC(=O)CC1SC(=NN=Cc2ccc(O)c(OC)c2)NC1=O` (centres unmarked) [2p, Ethyl 2-(2-(4-hydroxy-3-methoxybenzylidene)hydrazono)-4-oxothiazolidine-5-acetate], the IC50 in data set [2] (setting [6]) was 233 µM; in data set [3] (setting [7]), 320 µM.

In the case of `O=C(Cn1ccnc1[N+](=O)[O-])NCc1ccccc1` [BZD, Benznidazole, reference compound], the CC50 in the data set on LLC-MK2 cells (standard drug BZD) was 615 µM. The IC50 in data set [1] stood at 5.65 µM. Besides, the “double-positive (double-stained) cells (upper right quadrant)” value with T. cruzi trypomastigotes (at 2 × IC50 (1f 1.66 μM; BZD 70.8 μM)) was 19.56%.

For `CCCCCCCCCCCCCCCCOP(=O)([O-])OCC[N+](C)(C)C` [Miltefosine, reference compound], the CC50 with LLC-MK2 cells (standard drug Miltefosine) is 12.3 µM. Further, the IC50 in data set [4] (read-out: Promastigotes IC50L.Ama, standard drug Miltefosine) is 36.3 µM; in data set [5] (read-out: Promastigotes IC50L.Inf, standard drug Miltefosine), 53.7 µM.
